“And” between values parts separate entries of the source, which are not always exact repeats. Equal values may be shown once.
Assays:
[1] = target: T1, Sodium-dependent noradrenaline transporter (Homo sapiens, UniProt P23975); assay: In vitro binding affinity against human norepinephrine transporter in human embryonic kidney cell line by using [125I]-RTI-55 radioligand; format: cell-based
[2] = target: T2, Sodium-dependent dopamine transporter (Homo sapiens, UniProt Q01959); assay: In vitro binding affinity against human dopamine transporter in dog kidney cell line by using [125I]RTI-55 as radioligand; format: cell-based
T2 sequence (Q01959 whole entry): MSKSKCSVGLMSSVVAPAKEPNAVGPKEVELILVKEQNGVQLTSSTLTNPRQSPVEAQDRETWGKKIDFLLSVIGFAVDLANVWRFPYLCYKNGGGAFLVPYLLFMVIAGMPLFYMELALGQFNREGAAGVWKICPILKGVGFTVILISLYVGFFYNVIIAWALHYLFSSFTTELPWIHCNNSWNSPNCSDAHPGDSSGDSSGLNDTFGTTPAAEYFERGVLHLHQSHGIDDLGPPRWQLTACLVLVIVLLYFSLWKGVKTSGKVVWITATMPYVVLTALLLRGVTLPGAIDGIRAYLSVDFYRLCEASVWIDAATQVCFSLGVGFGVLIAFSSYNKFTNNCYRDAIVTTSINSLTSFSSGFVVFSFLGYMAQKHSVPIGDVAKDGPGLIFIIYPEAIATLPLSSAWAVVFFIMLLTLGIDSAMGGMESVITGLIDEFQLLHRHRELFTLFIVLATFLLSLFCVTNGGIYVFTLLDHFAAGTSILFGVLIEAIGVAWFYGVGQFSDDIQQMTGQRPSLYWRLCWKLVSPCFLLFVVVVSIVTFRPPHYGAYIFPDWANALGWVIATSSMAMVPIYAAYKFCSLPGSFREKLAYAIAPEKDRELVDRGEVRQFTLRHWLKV
Method in brief: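 Membranes of MDCK cells stably expressing hDAT, grown in DMEM/10% FBS/geneticin. […] Competitor 12 concentrations 10⁻¹³–10⁻⁵ M in triplicate; GF/B filtration, gamma counting; Ki as geometric mean of ≥3 assays.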

[3] = target: Sodium-dependent serotonin transporter (Homo sapiens, UniProt P31645); assay: biochemical; format: cell-based, kidney
Sodium-dependent serotonin transporter, sequence (P31645 whole entry): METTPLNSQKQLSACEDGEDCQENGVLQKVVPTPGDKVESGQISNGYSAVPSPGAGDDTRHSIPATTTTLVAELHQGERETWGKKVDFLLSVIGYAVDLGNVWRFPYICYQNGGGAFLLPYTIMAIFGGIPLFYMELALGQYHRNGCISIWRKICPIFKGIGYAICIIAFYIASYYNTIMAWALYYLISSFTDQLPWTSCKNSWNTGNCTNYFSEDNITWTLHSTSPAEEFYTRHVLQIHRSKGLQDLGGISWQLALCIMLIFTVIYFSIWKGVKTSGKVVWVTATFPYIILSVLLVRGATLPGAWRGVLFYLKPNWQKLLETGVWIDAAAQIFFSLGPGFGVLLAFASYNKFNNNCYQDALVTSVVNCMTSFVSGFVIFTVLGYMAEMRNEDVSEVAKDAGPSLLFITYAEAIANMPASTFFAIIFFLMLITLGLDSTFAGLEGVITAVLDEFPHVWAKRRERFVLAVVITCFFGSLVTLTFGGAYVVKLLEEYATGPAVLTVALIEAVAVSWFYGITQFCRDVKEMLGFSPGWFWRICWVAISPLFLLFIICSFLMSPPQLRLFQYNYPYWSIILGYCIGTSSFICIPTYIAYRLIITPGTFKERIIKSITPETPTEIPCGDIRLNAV

[4] = target: T1, Sodium-dependent noradrenaline transporter; assay: In vitro binding affinity against human norepinephrine transporter in human embryonic kidney cell line using [125I]RTI-55 as radioligand; format: cell-based
[5] = target: T2, Sodium-dependent dopamine transporter; assay: In vitro binding affinity against human dopamine transporter in dog kidney cell line using [125I]RTI-55 as radioligand; format: cell-based
[6] = target: T1, Sodium-dependent noradrenaline transporter; assay: In vitro binding affinity against human norepinephrine transporter in human embryonic kidney cell line by using [3H]-[…] radioligand; format: cell-based
[7] = target: T2, Sodium-dependent dopamine transporter; assay: In vitro binding affinity against human dopamine transporter in dog kidney cell line by using [3H]WIN-35428 as the radiotracer; format: cell-based

T1 sequence (P23975 whole entry): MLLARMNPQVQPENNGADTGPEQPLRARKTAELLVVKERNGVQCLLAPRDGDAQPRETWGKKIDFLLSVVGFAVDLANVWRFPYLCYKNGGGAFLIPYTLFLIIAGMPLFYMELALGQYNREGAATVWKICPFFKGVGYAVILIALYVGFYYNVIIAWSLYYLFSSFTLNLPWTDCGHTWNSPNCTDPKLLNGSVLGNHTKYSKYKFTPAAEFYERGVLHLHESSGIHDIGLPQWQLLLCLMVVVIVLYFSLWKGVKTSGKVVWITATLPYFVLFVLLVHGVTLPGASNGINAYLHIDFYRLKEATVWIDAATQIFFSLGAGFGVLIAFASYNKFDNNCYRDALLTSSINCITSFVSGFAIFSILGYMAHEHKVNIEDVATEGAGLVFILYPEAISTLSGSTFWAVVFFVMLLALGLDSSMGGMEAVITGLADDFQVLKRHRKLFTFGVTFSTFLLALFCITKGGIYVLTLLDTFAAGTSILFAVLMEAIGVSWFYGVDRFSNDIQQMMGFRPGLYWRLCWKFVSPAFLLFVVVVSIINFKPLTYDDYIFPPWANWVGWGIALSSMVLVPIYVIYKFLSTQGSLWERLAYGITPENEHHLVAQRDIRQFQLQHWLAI

SMILES: COC(=O)C1C2CCC(CC1c1ccc(/C=C\Br)cc1)N2 (centres undefined)
- Ki [1]: 2.5 nM
- Ki [2]: 3.9 nM
- Ki [3]: 0.04 nM

SMILES: COC(=O)C1C2CCC(CC1c1ccc(/C=C\I)cc1)N2 (centres undefined)
- Ki [2]: 3.5 nM
- Ki [3]: 0.05 nM and 0.04 nM (2×)
- Ki [4]: 24 nM
- Ki [5]: 15 nM
- Ki ([5]; kidney): 15 nM

SMILES: COC(=O)[C@@H]1C2CC[C@H](C[C@@H]1c1ccc(I)cc1)N2C
- Ki [2]: 1.3 nM
- Ki [3]: 4.2 nM
- Ki [6]: 36 nM

SMILES: COC(=O)C1C(c2ccc(C=C(Br)Br)cc2)CC2CCC1N2C (centres undefined)
- Ki [1]: 161 nM
- Ki [2]: 6.73 nM
- Ki [3]: 1.35 nM

SMILES: COC(=O)C1C2CCC(CC1c1ccc(C=C(Br)Br)cc1)N2 (centres undefined)
- Ki [1]: 5.6 nM
- Ki [2]: 5.6 nM
- Ki [3]: 0.08 nM

SMILES: COC(=O)C1C(c2ccc(/C=C\I)cc2)CC2CCC1N2C (centres undefined)
- Ki [1]: 450 nM
- Ki [2]: 22 nM
- Ki [3]: 0.11 nM

SMILES: COC(=O)C1C(c2ccc(/C=C\Br)cc2)CC2CCC1N2C (centres undefined)
- Ki [1]: 111 nM
- Ki [2]: 3.1 nM
- Ki [3]: 0.08 nM

SMILES: COC(=O)C1C2CCC(CC1c1ccc(I)cc1)N2 (centres undefined)
- Ki [2]: 0.69 nM
- Ki [3]: 0.36 nM
- Ki [6]: 7.5 nM

SMILES: CN1C2CCC1C(C(=O)Oc1ccccc1)C(c1ccc(Cl)cc1)C2 (centres undefined)
- Ki [3]: 390 nM
- Ki [6]: 242 nM
- Ki [7]: 5.25 nM

Reference: ChEMBL document CHEMBL1149321, “Synthesis, radiosynthesis, and biological evaluation of carbon-11 and iodine-123 labeled 2beta-carbomethoxy-3beta-[4'-((Z)-2-haloethenyl)phenyl]tropanes: candidate radioligands for in vivo imaging of the serotonin transporter” (J Med Chem, 2004)
